# Compound activity as filed in PubChem.
# Only some compounds are listed: those with a hit (about 1.8% of all), similar ones and a draw of the others.
# CHRM4 PAM = CHRM4 positive allosteric modulation | P08173 | CHO-K1 hM4/Gqi5, Fluo-8 calcium fluorescence, ACh EC20; 0% = ACh EC20, 100% = maximal ACh | activation, % at 3 µM | 360,000 compounds, 0.4% hits | AID 624126;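 active = activation above its plate's cutoff, the mean activation of sample wells plus 3 SD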
# CHRM4 agonist = CHRM4 agonism in calcium assay; P08173; CHO-K1 hM4/Gqi5, Fluo-8 calcium fluorescence; vehicle 0%, full acetylcholine response 100%; activation, % at 3 µM; 360,000 compounds, 0.14% hits; AID 624127;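 active = activation above the run mean over all test wells plus 3 SD, cut at about 32% in these data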;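 also: peak over basal fluorescence ratio per well then scaled between controls; 0% = DMSO wells and 100% = acetylcholine at EC100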
# M5 PAM = potentiates acetylcholine response at human M5 receptor; CHO-K1 hM5, Fluo-8 calcium, ACh EC20 PAM; 0% = ACh EC20, 100% = ACh EC100; activation, % at 3 µM; 360,000 compounds, 0.3% hits;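 active = activation above the run cutoff, the mean activation of all test compounds plus 3 SD, cut at about 18% in these data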
# Target sequence (P08912 whole entry, looked up): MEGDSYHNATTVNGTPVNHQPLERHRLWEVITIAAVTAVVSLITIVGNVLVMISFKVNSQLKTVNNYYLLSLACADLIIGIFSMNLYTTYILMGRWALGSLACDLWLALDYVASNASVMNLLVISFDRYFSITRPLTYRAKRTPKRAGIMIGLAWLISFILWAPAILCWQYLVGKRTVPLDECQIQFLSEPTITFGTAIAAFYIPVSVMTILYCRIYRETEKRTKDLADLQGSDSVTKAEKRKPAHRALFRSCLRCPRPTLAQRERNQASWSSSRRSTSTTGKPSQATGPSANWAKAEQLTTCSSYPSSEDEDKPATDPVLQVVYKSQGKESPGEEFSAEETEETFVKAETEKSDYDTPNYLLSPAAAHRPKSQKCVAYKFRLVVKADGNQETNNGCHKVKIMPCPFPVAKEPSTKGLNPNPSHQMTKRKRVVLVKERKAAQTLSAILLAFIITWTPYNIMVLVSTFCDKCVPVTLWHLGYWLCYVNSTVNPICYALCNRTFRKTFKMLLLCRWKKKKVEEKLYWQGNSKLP
#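 Measured by: Fluo-8 calcium fluorescence; material: human M5 receptor in CHO-K1 cells; schedule: Post-acetylcholine fluorescence recording 140 s; benchmarks: low control EC20 acetylcholine (0%), high control EC100 acetylcholine (100%); read-out: Max/basal fluorescence ratio as % of EC20–EC100 ACh window; compound: single dose, 3 µM nominal final test concentration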
# CHRM4 antagonist = antagonists of human muscarinic M4 receptor (CHRM4). 360,000 compounds, 0.73% hits. AID 624125. inhibition, % at 3 µM. P08173. CHO-hM4 cells, ACh EC80, Fluo-8 calcium fluorescence;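 active = inhibition above its plate's cutoff, the mean inhibition of sample wells plus 3 SD, cut at about 27% in these data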;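 also: 0% = acetylcholine EC80 with DMSO and 100% = DMSO without agonist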
# CHRM5 agonist = CHRM5 agonism in calcium assay; CHO-K1 hM5 cells, Fluo-8 calcium fluorescence; 0% DMSO wells, 100% maximal acetylcholine response; activation, % at 3 µM; 360,000 compounds, 0.19% hits; AID 624037;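 active = activation above the run's mean over test compounds plus 3 SD, cut at about 23% in these data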;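 also: signal is peak over basal fluorescence ratio across the kinetic read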
# M5 antag = CHRM5 antagonism in calcium assay | P08912 | CHO-hM5 cells, Fluo-8 calcium fluorescence, ACh EC80 | inhibition, % at 3 µM | 360,000 compounds, 0.59% hits;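 active = inhibition above a per-plate cutoff, the mean of that plate's test compounds plus 3 SD, cut at about 27% in these data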;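 also: 0% = acetylcholine EC80 with DMSO and 100% = DMSO without agonist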
# An asterisk follows results filed as active.
SMILES,CHRM4 PAM,CHRM4 agonist,M5 PAM,CHRM4 antagonist,CHRM5 agonist,M5 antag
O=C(Cn1nc(C(=O)O)c2ccccc2c1=O)Nc1cccc(S(=O)(=O)N2CCCCC2)c1,-10,9,-29,24,4,18
CN1CCC(OC(c2ccccc2)c2ccccc2)CC1,-17,1,-19,80*,-2,96*
CN(Cc1ccon1)C(=O)c1ccc2nc(Cc3cccc(Cl)c3)oc2c1,2,5,19*,-25,3,-24
CCOC(=O)C1=CNS(=O)(=O)NC1c1ccc(Br)cc1F (centres undefined),1,0,1,1,0,6
CCOc1cc(N2CCOCC2)c(OCC)cc1NC(=O)c1cc(S(=O)(=O)N2CCOCC2)ccc1F,0,2,0,12,2,-5
CS(=O)(=O)N(Cc1ccc(C(=O)NN=C2CCCCCC2)cc1)c1ccccc1,9,0,25*,-2,2,13
CCN(C(=O)COC(=O)c1c(C)c(-c2ccccc2)nc2ccccc12)C1CCS(=O)(=O)C1 (centres undefined),-7,7,-2,5,25*,-2
O=C(CSc1ccccc1F)NCC1(N2CCCCC2)CCCCC1,0,0,-9,-4,-2,11
NS(=O)(=O)c1ccc(NC(=S)NCCc2ccccc2)cc1,-2,1,-6,0,-1,9
CCCCCCCN1C(N(C)C)=NC[C@@H]1Cc1ccccc1,-14,3,-2,32*,-11,9
COc1ccc(N=C2CCS(=O)(=O)c3sccc32)cc1,-4,2,5,6,0,3
O=C(CN1CCCCC1)Nc1ccccc1-c1ccccc1,-16,-1,-25,68*,-8,45*
O=C(NCCCN1CCOCC1)c1ccc(Cl)c([N+](=O)[O-])c1,-3,1,8,1,-2,-3
O=C(O)CCN1C(=O)C2CCCCC2C1=O (centres undefined),19*,1,-2,-16,0,3
CCOC(=O)c1ccc(NC(=O)c2ncn3c2C(=O)N[C@H](C)C3)cc1,17*,0,-4,-23,1,-7
CC1CCN(Cc2ccc(NC(=O)CC3Oc4ccccc4NC3=O)cc2)CC1 (centres undefined),-14,2,-25,97*,-6,37*
Cc1cccc(NC(=O)NNC(=O)COc2ccc([N+](=O)[O-])cc2)c1C,7,0,-6,-5,-5,15
O=C(c1ccccc1F)N1CCC2CC1c1cc(N3CCCCC3)ccc12 (centres undefined),-8,4,-2,2,1,-10
CCCNC(=O)c1ccccc1NS(=O)(=O)c1ccc(OC)c(OC)c1,10,1,8,-5,-1,6
C#C[C@]1(OC(C)=O)CCC2C3CCC4=CC(=O)CC[C@@H]4C3CC[C@@]21C (some centres undefined),-7,13,-17,-9,27*,3
NC(=O)c1ccsc1NC(=O)CSc1ccccc1F,3,4,0,5,5,2
O=C(NCCCN1CCOCC1)c1ccc2c(c1)N(Cc1cccc(Cl)c1)C(=O)CS2,-20,3,-13,36*,-7,9
O=C(NCC1CCCO1)NC1(C(F)(F)F)Oc2ccccc2O1 (centres undefined),4,0,35*,3,-12,-2
CCOc1ccc(C(=O)NCc2ccccn2)cc1,31*,1,3,1,0,0
O=C(NC(=S)NC1C2CC3CC(C2)CC1C3)c1ccccc1 (centres undefined),6,0,-2,-18,-1,-10
Cc1c(C(=O)N2CCCC(C)(C(=O)NS(=O)(=O)C3CC3)C2)oc2ccccc12 (centres undefined),7,-1,-5,-6,-1,5
OC(CC#CCN1CCCC1)(c1ccccc1)c1ccccc1,-60,0,-33,88*,-20,58*
